Reference: ChEMBL document CHEMBL4699587, “Pyridine-4(1H)-one Alkaloids from Waltheria indica as Antitrypanosomatid Agents” (J Nat Prod, 2020)

Experiments:
[1] = Selectivity index, ratio of IC50 for cytotoxicity against rat L6 cells to IC50 for growth inhibition of amastigote form of Trypanosoma cruzi Tulahuen C2C4 expressing LacZ infected in rat L6 cells; type: toxicity, cell-based; settings: read-out: Ratio IC50
Summary of the method: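 Selectivity index is calculated as the IC50 for cytotoxicity in uninfected rat skeletal L6 host cells divided by the IC50 against T. cruzi (Tulahuen C4) amastigotes. Both IC50 values are in µM.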

L6 = experiment: Cytotoxicity against rat L6 cells assessed as reduction in cell viability after 70 hrs by resazurin dye based inverted microscopic analysis; settings: L6, 70 h
Trypanosoma cruzi = experiment: Growth inhibition of amastigote form of Trypanosoma cruzi Tulahuen C2C4 expressing LacZ infected in rat L6 cells assessed as reduction in parasitic growth incubated for 96 hra by CPRG/Nonidet reagent based inverted microscopic analysis; type: functional, organism-based
Summary of the method: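 Intracellular amastigotes of T. cruzi Tulahuen C4 strain were tested in vitro for growth inhibition. IC50 values are in µM, given as the mean of two independent assays or the mean of three independent assays ± SD.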

Structure (SMILES)	selectivity ratio [1]	IC50 (L6) [µM]	IC50 (Trypanosoma cruzi) [µM]
CCCCCCCCCCCCc1cc(=O)c(OC)c(C)[nH]1	> 6	> 32	5
COc1ccccc1[C@]12CC[C@H](O[C@@H]1OC)c1c2ccc2[nH]c(C)c(OC)c(=O)c12	> 1	> 24	18.7
COc1c(CO)[nH]c2c(c1=O)[C@H](CCCCCc1ccccc1)CCC2	> 4	> 28	7
COc1c(CO)n(OC)c2c(c1=O)[C@H](CCCCCc1ccccc1)CCC2	> 6	> 26	3.9
O=C(Cn1ccnc1[N+](=O)[O-])NCc1ccccc1 [BENZNIDAZOLE]	> 119	> 345	2.9
COc1c(C)[nH]c2c(c1=O)[C@@H](CCCCCc1ccccc1)CCC2=O	24.5	12	0.5
COc1ccc(OC)c([C@@]2(O)c3ccc4[nH]c(C)c(OC)c(=O)c4c3[C@@H]3CC[C@H]2O3)c1	> 1	> 25	14.7
COc1ccccc1[C@@]12CC[C@@H](OC1)c1c2ccc2[nH]c(C)c(OC)c(=O)c12	> 1	> 26	19
COc1c(C)[nH]c2c(c1=O)[C@@H](CCCCCc1ccccc1)CC[C@H]2O	> 33	> 28	0.8
COc1cc(OC)cc(C2=CCCCc3c2ccc2[nH]c(C)c(OC)c(=O)c32)c1	> 1.5	> 25	13.1
CCCCCCCCc1cccc2[nH]c(C)c(OC)c(=O)c12	1.5	15	10
COc1c(C)n(OC)c2c(c1=O)[C@@H](CCCC[C@H](O)c1ccccc1)CCC2	> 3.5	> 26	7.5
COc1c(C)[nH]c2c(OC)ccc(CCCCCc3ccccc3)c2c1=O	> 12.5	> 26	2.1
COc1c(CO)[nH]c2ccc3c(c2c1=O)[C@@H]1CCC[C@@]3(c2ccccc2)O1	> 1.5	> 22	14.7
COc1c(C)[nH]c2c(c1=O)[C@@H](CCCCCc1ccccc1)CC[C@H]2OC	13.8	1.8	0.1
COc1c(C)[nH]c(CCCCCCCCCc2ccccc2)cc1=O	> 13	> 29	2.1
COc1c(C)[nH]c2ccc3c(c2c1=O)[C@@H]1CC[C@H](O)[C@@]3(c2ccccc2)O1	> 1	> 22	> 20
COc1c(C)[nH]c2c(c1=O)[C@@H](CCCCCc1ccccc1)CCC2	5	6.5	1.3
COc1cc(CCCCCc2ccccc2)c2c(=O)c(OC)c(C)[nH]c2c1OC	> 1.5	> 23	12.9
CCCCCCCC[C@H]1CC[C@@H](O)c2[nH]c(C)c(OC)c(=O)c21	4	26.2	6.5
